# Test results: ChEMBL document CHEMBL4619791, “3-Difluoroalkyl Quaternary Oxindoles Inhibit Macrophage Pyroptosis by Blocking Inflammasome Recruitment of Caspase-1” (ACS Med Chem Lett, 2020)
# Calls of active or inactive are those of the source. The calls are words filed in the database; no cut-off is given here.
# Assays:
# [1] = test system: THP-1; test: Inhibition of pyroptosis in LPS-primed human THP1 assessed as reduction in nigericin-induced cell death at 0.1 to 20 uM by LDH assay; assay type: functional, cell-based
# Outline: (§1)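 THP-1 cells induced to pyroptosis. Cell death read by LDH release and pore formation by PI uptake. Means ± SE, ≥3 experimental replicates.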
# [2] = organism: Danio rerio; test: Antiinflammatory immunity against LPS-induced sepsis in […]:eGFP zebrafish larva assessed as decrease in macrophage infiltration in intestine at 5 uM measured at 7 dpf by confocal microscopic analysis; assay type: functional, organism-based
# Outline: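 Zebrafish sepsis model using Tg(mpeg1:eGFP) larvae with GFP-labelled macrophages, treated at 5 μM. Intestine imaged by confocal microscopy at 7 days post fertilization, and macrophages counted in the imaged region.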
# [3] = test system: J774.A1; test: Inhibition of caspase-1 recruitment to inflammasome in LPS-primed immortalized mouse […] cells assessed as nigericin-induced colocalization of caspase-1 and ASC at 5 uM by immunostaining based confocal microscopy; assay type: functional, cell-based
# Outline: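 Caspase-1 and ASC colocalization: Pearson's correlation coefficient calculated in 20 to 25 randomly selected cells.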
# [4] = test system: THP-1; test: Inhibition of pyroptosis in LPS-primed human THP1 assessed as reduction in nigericin-induced pyroptotic-pore formation by propidium iodide uptake assay; assay type: functional, cell-based; outline: as §1
# [5] = Toxicity in zebrafish embryo; design: species or system Danio rerio; conditions: in vivo
# Outline: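 Zebrafish embryos exposed to compound. EC100 is the concentration at which all treated embryos show early lethality, embryonic defects or developmental delay.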
# [6] = target: T1, Gasdermin-D (Homo sapiens) (UniProt P57764); test: Inhibition of N-terminal GSDMD p30 fragment-mediated pyroptotic-cell death in doxycyclin-treated human HEK293T cells assessed as cell death at 5 uM by LDH assay; assay type: cell-based; conditions: HEK-293T
# T1 sequence (whole entry): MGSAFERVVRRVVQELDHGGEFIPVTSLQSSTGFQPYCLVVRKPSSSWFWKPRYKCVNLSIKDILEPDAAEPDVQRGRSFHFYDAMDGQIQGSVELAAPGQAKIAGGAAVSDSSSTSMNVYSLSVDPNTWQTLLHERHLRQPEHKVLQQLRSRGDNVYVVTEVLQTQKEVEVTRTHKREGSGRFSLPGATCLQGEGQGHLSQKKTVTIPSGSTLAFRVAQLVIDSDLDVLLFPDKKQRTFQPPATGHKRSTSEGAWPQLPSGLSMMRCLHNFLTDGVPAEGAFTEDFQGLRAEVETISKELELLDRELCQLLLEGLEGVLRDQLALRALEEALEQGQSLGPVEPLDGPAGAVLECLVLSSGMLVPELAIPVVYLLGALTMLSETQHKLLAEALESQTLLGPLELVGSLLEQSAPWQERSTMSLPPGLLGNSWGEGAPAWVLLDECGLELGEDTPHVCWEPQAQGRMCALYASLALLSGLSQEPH
# [7] = target: T2, Caspase-1 (Mus musculus) (UniProt P29452); test: Inhibition of caspase-1 activity in LPS-primed immortalized mouse […] cells assessed as reduction in nigericin-induced GSDMD cleavage at 5 uM by Western blot analysis; assay type: cell-based; conditions: J774.A1
# T2 sequence (whole entry): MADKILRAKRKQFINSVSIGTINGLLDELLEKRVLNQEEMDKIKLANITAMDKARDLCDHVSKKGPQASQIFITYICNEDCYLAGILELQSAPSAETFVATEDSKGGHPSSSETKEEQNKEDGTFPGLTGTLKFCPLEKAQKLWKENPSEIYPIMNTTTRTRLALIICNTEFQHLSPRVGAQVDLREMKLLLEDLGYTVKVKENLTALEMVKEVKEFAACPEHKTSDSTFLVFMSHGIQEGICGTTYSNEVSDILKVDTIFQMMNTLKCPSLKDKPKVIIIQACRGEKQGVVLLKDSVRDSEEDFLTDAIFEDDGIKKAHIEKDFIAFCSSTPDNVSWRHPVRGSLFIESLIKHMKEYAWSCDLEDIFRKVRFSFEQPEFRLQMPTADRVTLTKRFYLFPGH
# Outline: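 Western blot for GSDMD cleavage in immortalized macrophages, with tubulin as loading control. Representative of n ≥ 3 independent experiments.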
# [8] = test system: Mus musculus; test: Antiinflammatory activity against LPS-induced sepsis C57BL/6J mouse model assessed as reduction in alveolar exudate at 20 mg/kg, iv administered as single dose for 1 hr prior to LPS challenge and measured after 48 hrs by hematoxylin-eosin staining based inverted microscopy analysis; assay type: functional, organism-based
# [9] = target: T2, Caspase-1 (Mus musculus); test: Inhibition of caspase-1 activity in LPS-primed immortalized mouse […] cells assessed as reduction in nigericin-induced Ac-YVAD-pNA cleavage using Ac-YVAD-pNA as substrate at 5 uM by FAM-FLICA reagent based confocal microscopy; assay type: cell-based; conditions: J774.A1
# Outline: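 Nigericin-treated macrophages. Active caspase-1 was detected two ways: in J774A.1 cells stained with the FAM-FLICA probe plus Hoechst, imaged by confocal microscopy and FLICA intensity quantified in ≥20 cells per group; and with the Ac-YVAD-pNA substrate. Mean ± SEM, n ≥ 3.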
# [10] = target: T3, Caspase-4 (Mus musculus) (UniProt P70343); test: Inhibition of pyroptosis-inducing caspase-11 in LPS-primed immortalized mouse […] cells assessed as cell death at 5 uM by LDH assay; assay type: cell-based; conditions: J774.A1
# T3 sequence (whole entry): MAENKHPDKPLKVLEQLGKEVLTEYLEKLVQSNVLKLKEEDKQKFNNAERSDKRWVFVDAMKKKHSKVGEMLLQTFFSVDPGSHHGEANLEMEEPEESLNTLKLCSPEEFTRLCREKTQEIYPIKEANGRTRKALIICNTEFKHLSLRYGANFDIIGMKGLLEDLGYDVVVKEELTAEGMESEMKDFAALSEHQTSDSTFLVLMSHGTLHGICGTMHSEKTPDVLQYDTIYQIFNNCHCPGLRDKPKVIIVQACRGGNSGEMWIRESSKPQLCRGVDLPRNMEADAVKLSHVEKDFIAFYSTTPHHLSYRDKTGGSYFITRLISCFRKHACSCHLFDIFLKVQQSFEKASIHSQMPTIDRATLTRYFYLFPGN
# Outline: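 Cell death induced by cytoplasmic LPS in J774A.1 cells, measured by LDH release. Mean ± SEM, n ≥ 3.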
compound,measurement,setting,value
CCOC(CN1C(=O)C(NC(=O)Nc2ccc(C)cc2)(C(F)(F)C(=O)Nc2ccc(C)cc2)c2ccccc21)OCC (stereo not given),inhibition,[1],Active
same,Activity,[2],Active
same,inhibition,[3],Active
same,inhibition,[4],Active
same,EC100,[5],> 50 µM
same,inhibition,[6],inactive
same,inhibition,[7],Active
same,Activity,[8],Active
same,inhibition,[9],Active
same,inhibition,[10],Active
